Experiments:
Assay type in all cases: in vivo, human
[1] = Urine pharmacokinetics after single dose; settings: for CL renal: human, urine, oral, CLR, Amean (n) (range); for fe (0–24), dose fraction excreted unchanged in the urine, Amean (n) (range): zero to 24 h post dose
tumour glucose uptake = assay: Metabolic response by FDG-PET; settings: day 35
Summary of the method: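 FDG-PET was done at screening in solid-tumour patients with RECIST-measurable lesions and in all lymphoma patients. Percentage change in SUVmax from baseline was calculated. Metabolic response was defined as an SUVmax decrease >25% per EORTC criteria.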

[2] = system: phosphorylation levels of 4E-BP1 on threonine^37/46 in peripheral blood mononuclear cells (PBMCs); assay: 4E-BP1 phosphorylation in PBMCs; settings: 2 h post dose, MTD cohort (90 mg)
Summary of the method: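 Adult patients with refractory advanced solid tumours or lymphoma got one oral dose on day 1, then continuous twice-daily dosing from one week later. They fasted at least 1 h before and after each dose. PBMCs were taken pre-dose and 2, 8 and 24 h post dose on day 1. Antibodies to the phosphorylated forms were used: AKT Ser473 by mesoscale detection, 4E-BP1 Thr37/46 by FACS.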

[3] = system: pAKT, p4E-BP1 and pS6 in tumour biopsies; assay: Immunohistochemistry of paired pre- and post-dose tumour biopsies; settings: two patients with baseline and post-dose tumour sample
[4] = Plasma pharmacokinetics, non-compartmental analysis; settings: for Dose proportionality of exposure: BID dosing; for AUC(0-t): AUC0–12, Gmean (range)
[5] = following BID dosing, 10 mg BID solution
[6] = following BID dosing, 20 mg BID solution
[7] = following BID dosing, 40 mg BID solution
[8] = following BID dosing, 40 mg BID tablet
[9] = following BID dosing, 60 mg BID tablet
[10] = following BID dosing, 90 mg BID tablet
[11] = following BID dosing, 120 mg BID tablet

**Q.** What does the source list for `COc1ccc(-c2ccc3c(N4CCOC[C@@H]4C)nc(N4CCOC[C@@H]4C)nc3n2)cc1CO` [AZD8055]?
**A.** Dose excreted unchanged in the urine ([1]; all dose levels, first 24 h following the single dose): < 0.25%; CL renal ([1]; 10 mg, single dose, 10 mg solution): 1.95 mL/min; CL renal ([1]; 20 mg, single dose, 20 mg solution): 1.29 mL/min; CL renal ([1]; 40 mg, single dose, 40 mg solution): 1.78 mL/min; CL renal ([1]; 40 mg, single dose, 40 mg tablet): 3.68 mL/min; CL renal ([1]; 60 mg, single dose, 60 mg tablet): 2.67 mL/min; CL renal ([1]; 90 mg, single dose, 90 mg tablet): 1.75 mL/min; CL renal ([1]; 120 mg, single dose, 120 mg tablet): 1.68 mL/min; Renal clearance ([1]; single dose): low renal clearance; fe (0–24), dose fraction excreted unchanged in the urine, Amean (n) (range) ([1]; single dose, 10 mg solution): 0.0248 (4) (0.0121–0.0438) %; fe (0–24), dose fraction excreted unchanged in the urine, Amean (n) (range) ([1]; single dose, 20 mg solution): 0.0114 (3) (0.00512–0.0207) %; fe (0–24), dose fraction excreted unchanged in the urine, Amean (n) (range) ([1]; single dose, 40 mg solution): 0.0227 (5) (0.00907–0.0423) %; fe (0–24), dose fraction excreted unchanged in the urine, Amean (n) (range) ([1]; single dose, 40 mg tablet): 0.0881 (6) (0.0043–0.224) %; fe (0–24), dose fraction excreted unchanged in the urine, Amean (n) (range) ([1]; single dose, 60 mg tablet): 0.0222 (7) (0.00289–0.0712) %; fe (0–24), dose fraction excreted unchanged in the urine, Amean (n) (range) ([1]; single dose, 90 mg tablet): 0.0231 (9) (0.00155–0.0704) %; fe (0–24), dose fraction excreted unchanged in the urine, Amean (n) (range) ([1]; single dose, 120 mg tablet): 0.0375 (7) (0.00237–0.151) %; Patients with partial metabolic response by FDG-PET (decrease in SUVmax>25%) (tumour glucose uptake; 40 mg tablet BID): 2/5; Patients with partial metabolic response by FDG-PET (decrease in SUVmax>25%) (tumour glucose uptake; 60 mg BID): 2/5; Patients with partial metabolic response by FDG-PET (decrease in SUVmax>25%) (tumour glucose uptake; 90 mg BID): 1/7; Patients with partial metabolic response by FDG-PET (decrease in SUVmax>25%) (tumour glucose uptake; 120 mg BID): 3/9; Patients with transient decrease in p4E-BP1 in PBMC [2]: 2/5; Biomarker modulation for pAKT, p4E-BP1 and pS6 in tumour samples [3]: did not show conclusive evidence of biomarker modulation; Dose proportionality of exposure ([4]; solution formulation (10–40 mg)): proportional increase in exposure; Dose proportionality of exposure ([4]; tablet formulation (40–120 mg)): greater than proportional increase with increasing dose; CLss/F, Amean (n) (range) [4, 5]: 439 (4) (352–521) l h^−1; Cmin ss, Gmean (n) (range) [4, 5]: 0.114 (3) (0.057–0.189) ng ml^−1; T c (temporal change, linearity factor), Gmean (n) (range) [4, 5]: 1.03 (4) (0.839–1.48); CLss/F, range only (Amean NC, n=2) [4, 6]: NC (2) (268–426) l h^−1; Cmin ss, range only (Gmean NC, n=1) [4, 6]: NC (1) (0.228–0.228) ng ml^−1; T c (temporal change, linearity factor), range only (Gmean NC, n=2) [4, 6]: NC (2) (1.61–2.07); CLss/F, Amean (n) (range) [4, 7]: 369 (6) (278–492) l h^−1; Cmin ss, Gmean (n) (range) [4, 7]: 0.370 (5) (0.162–0.821) ng ml^−1; T c (temporal change, linearity factor), Gmean (n) (range) [4, 7]: 1.10 (6) (0.539–1.65); CLss/F, Amean (n) (range) [4, 8]: 465 (5) (148–906) l h^−1; Cmin ss, Gmean (n) (range) [4, 8]: 0.959 (5) (0.294–2.71) ng ml^−1; T c (temporal change, linearity factor), Gmean (n) (range) [4, 8]: 0.806 (5) (0.444–1.13); CLss/F, Amean (n) (range) [4, 9]: 483 (6) (92.9–1250) l h^−1; T c (temporal change, linearity factor), Gmean (n) (range) [4, 9]: 1.30 (6) (0.525–2.50); CLss/F, Amean (n) (range) [4, 10]: 856 (4) (457–1630) l h^−1; Cmin ss, Gmean (n) (range) [4, 10]: 0.543 (5) (0.177–3.18) ng ml^−1; T c (temporal change, linearity factor), Gmean (n) (range) [4, 10]: 1.18 (4) (0.831–1.69); CLss/F, Amean (n) (range) [4, 11]: 283 (7) (68.2–494) l h^−1; Cmin ss, Gmean (n) (range) [4, 11]: 3.54 (5) (1.40–41.1) ng ml^−1; T c (temporal change, linearity factor), Gmean (n) (range) [4, 11]: 1.81 (7) (1.09–3.50); AUC(0-t) ([4]; human, plasma, oral, 10 mg, single dose, 10 mg solution (n=5)): 24.1 ng·h/mL; AUC ([4]; human, plasma, oral, 10 mg, AUC, Gmean (range), single dose, 10 mg solution (n=5)): 24.5 ng·h/mL; AUC ([4]; human, plasma, oral, 10 mg, AUCss, Gmean (n) (range), following BID dosing, 10 mg BID solution): 23 ng·h/mL; Cmax ([4]; human, plasma, oral, 10 mg, Cmax ss, Gmean (n) (range), following BID dosing, 10 mg BID solution): 17.3 ng/mL; Cmax ([4]; human, plasma, oral, 10 mg, Cmax, Gmean (range), single dose, 10 mg solution (n=5)): 16.8 ng/mL; Vd/F ([4]; human, plasma, oral, 10 mg, Vss/F, Amean (range), single dose, 10 mg solution (n=5)): 884 L; half-life ([4]; human, plasma, oral, 10 mg, t1/2, Amean (range), single dose, 10 mg solution (n=5)): 146 min; half-life ([4]; human, plasma, oral, 10 mg, t1/2 ss, Amean (n) (range), following BID dosing, 10 mg BID solution): 169 min; Tmax ([4]; human, plasma, oral, 10 mg, tmax ss, Median (n) (range), following BID dosing, 10 mg BID solution): 30 min; Tmax ([4]; human, plasma, oral, 10 mg, tmax, Median (range), single dose, 10 mg solution (n=5)): 30 min; AUC(0-t) ([4]; human, plasma, oral, 20 mg, single dose, 20 mg solution (n=3)): 43.3 ng·h/mL; AUC ([4]; human, plasma, oral, 20 mg, AUC, Gmean (range), single dose, 20 mg solution (n=3)): 43.7 ng·h/mL; Cmax ([4]; human, plasma, oral, 20 mg, Cmax, Gmean (range), single dose, 20 mg solution (n=3)): 27 ng/mL

— paper PMC3461162 (British Journal of Cancer, 2012)
